According to ChEMBL document CHEMBL1833841, “Synthesis and biological evaluation of a novel class of isatin analogs as dual inhibitors of tubulin polymerization and Akt pathway” (Bioorg Med Chem, 2011):
Calls of active or inactive are those of the source. No cut-off for these calls is given here.

How the values were obtained:
HT-29 [1] = assay: Cytotoxicity against human HT-29 cells after 48 hrs by MTS assay; type: functional, cell-based; conditions: HT-29, 48 h
Method in brief: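 HT29 cells maintained in RPMI with 10% FBS. 5×10^3 cells/well were left to adhere 24 h, then exposed 48 h to compound (DMSO stock diluted in DMEM, 0.5–50 µM). MTS absorbance at 490 nm normalized to control. IC50 from sigmoidal variable-slope fit. Triplicates, at least two independent experiments.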

A549 = assay: Cytotoxicity against human A549 cells after 48 hrs by MTS assay; type: functional, cell-based; conditions: A549, 48 h
Method in brief: (§1)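 A549, MCF-7 and UACC903 cells grown in DMEM with 10% FBS at 37°C, 5% CO2. 5×10^3 cells/well were left to adhere 24 h, then treated 48 h with compound (DMSO stock diluted in DMEM, 0.5–50 µM). MTS read at 490 nm and normalized to control. Dose-response fitted as sigmoidal, variable slope. Triplicates from at least two independent experiments.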

UACC-903 = assay: Cytotoxicity against human UACC903 cells after 48 hrs by MTS assay; type: functional, cell-based; conditions: UACC-903, 48 h; method in brief: as §1
MCF7 = assay: Cytotoxicity against human MCF7 cells after 48 hrs by MTS assay; type: functional, cell-based; conditions: MCF7, 48 h; method in brief: as §1
HT-29 [2] = assay: Induction of apoptosis in human HT-29 cells assessed as increase in caspase 3/7 activation after 24 hrs by fluorescence spectrophotometry; type: functional, cell-based
Method in brief: (§2)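 HT29 cells seeded at 1×10^4/well and grown 24 h, then treated 24 h with 1.25–5 µM compound or DMSO. Equal volume of Apo-ONE caspase-3/7 reagent added, shaken 30 s, incubated 2 h at RT. Cleaved-substrate fluorescence read at ex 498/em 521 nm, expressed relative to DMSO cells. Means ± SD, triplicate, one representative experiment.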

HT-29 [3] = assay: Induction of apoptosis in human HT-29 cells at 2.5 uM after 24 hrs by PE annexin V and 7-Aminoactinomycin D staining-based flow cytometry; type: functional
Method in brief: (§3)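 HT29 cells (RPMI, 10% FBS) treated with 1.25, 2.5 or 5 μM, or DMSO control, for 24 h at 37 °C. Cells then harvested, washed twice in cold PBS and resuspended at 1×10^6 cells/ml in binding buffer. Stained with PE annexin V and 7-AAD for 15 min at RT in the dark, then analysed by flow cytometry. 7-AAD-positive cells counted as dead.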

HT-29 [4] = assay: Induction of apoptosis in human HT-29 cells at 1.25 uM after 24 hrs by PE annexin V and 7-Aminoactinomycin D staining-based flow cytometry; type: functional; method in brief: as §3
HT-29 [5] = assay: Induction of apoptosis in human HT-29 cells assessed as early apoptotic cells at 5 uM after 24 hrs by PE annexin V and 7-Aminoactinomycin D staining-based flow cytometry (reference value: 1.37%); type: functional
Method in brief: (§4)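 HT29 cells were treated with 1.25–5.0 µM compound or DMSO for 24 h at 37°C, harvested by low-speed centrifugation and washed twice in cold PBS. They were resuspended in binding buffer at 1×10^6 cells/ml, stained with PE annexin V and 7-AAD for 15 min at RT in the dark, and quantified by flow cytometry.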

HT-29 [6] = assay: Induction of apoptosis in human HT-29 cells assessed as viable cells at 2.5 uM after 24 hrs by PE annexin V and 7-Aminoactinomycin D staining-based flow cytometry (reference value: 93.2%); type: functional; conditions: HT-29, 24 h, read-out: Activity; method in brief: as §4
HT-29 [7] = assay: Induction of apoptosis in human HT-29 cells assessed as early apoptotic cells at 1.25 uM after 24 hrs by PE annexin V and 7-Aminoactinomycin D staining-based flow cytometry (reference value: 1.37%); type: functional; method in brief: as §4
HT-29 [8] = assay: Induction of apoptosis in human HT-29 cells assessed as late apoptosis or necrotic cells at 2.5 uM after 24 hrs by PE annexin V and 7-Aminoactinomycin D staining-based flow cytometry (reference value: 4.1%); type: functional; method in brief: as §4
HT-29 [9] = assay: Induction of apoptosis in human HT-29 cells after 24 hrs by PE annexin V and 7-Aminoactinomycin D staining-based flow cytometry; type: functional, cell-based; method in brief: as §4
HT-29 [10] = assay: Inhibition of AKT expression in human HT-29 cells assessed as total AKT level at 2 uM after 24 hrs by Western blotting; type: functional, cell-based
Method in brief: (§5)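 HT29 cells treated 24 h with 1 or 2 µM compound or no drug. Lysed in HEPES/NaCl/EDTA/NP40 buffer with phosphatase and protease inhibitors. Protein equalized by Bradford, run on 10% gels, semi-dry transfer to nitrocellulose, blocked in 5% milk. Pan-Akt or phospho-Akt rabbit polyclonal primaries overnight at 4°C, HRP secondaries, chemiluminescence. β-actin loading control.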

[11] = target: RAC-alpha serine/threonine-protein kinase (Homo sapiens) (UniProt P31749); assay: Inhibition of AKT phosphorylation in human HT-29 cells assessed as p-AKT level at 1 uM after 24 hrs by Western blotting; type: cell-based; method in brief: as §5
HT-29 [12] = assay: Inhibition of AKT expression in human HT-29 cells assessed as total AKT level at 1 uM after 24 hrs by Western blotting; type: functional, cell-based; method in brief: as §5
HT-29 [13] = assay: Induction of apoptosis in human HT-29 cells assessed as late apoptosis or necrotic cells at 5 uM after 24 hrs by PE annexin V and 7-Aminoactinomycin D staining-based flow cytometry (reference value: 4.1%); type: functional; method in brief: as §4
HT-29 [14] = assay: Induction of apoptosis in human HT-29 cells assessed as early apoptotic cells at 2.5 uM after 24 hrs by PE annexin V and 7-Aminoactinomycin D staining-based flow cytometry (reference value: 1.37%); type: functional; method in brief: as §4
HT-29 [15] = assay: Induction of apoptosis in human HT-29 cells assessed as viable cells at 5 uM after 24 hrs by PE annexin V and 7-Aminoactinomycin D staining-based flow cytometry (reference value: 93.2%); type: functional; conditions: HT-29, 24 h, read-out: Activity; method in brief: as §4
HT-29 [16] = assay: Induction of apoptosis in human HT-29 cells assessed as dead cells at 5 uM after 24 hrs by PE annexin V and 7-Aminoactinomycin D staining-based flow cytometry (reference value: 1.33%); type: functional; method in brief: as §3
HT-29 [17] = assay: Induction of apoptosis in human HT-29 cells at 5 uM after 24 hrs by PE annexin V and 7-Aminoactinomycin D staining-based flow cytometry (reference value: 6.8%); type: functional; method in brief: as §3
HT-29 [18] = assay: Induction of apoptosis in human HT-29 cells assessed as dead cells at 1.25 uM after 24 hrs by PE annexin V and 7-Aminoactinomycin D staining-based flow cytometry (reference value: 1.33%); type: functional; method in brief: as §3
HT-29 [19] = assay: Induction of apoptosis in human HT-29 cells assessed as viable cells at 1.25 uM after 24 hrs by PE annexin V and 7-Aminoactinomycin D staining-based flow cytometry (reference value: 93.2%); type: functional; conditions: HT-29, 24 h, read-out: Activity; method in brief: as §4
HT-29 [20] = assay: Induction of apoptosis in human HT-29 cells assessed as late apoptosis or necrotic cells at 1.25 uM after 24 hrs by PE annexin V and 7-Aminoactinomycin D staining-based flow cytometry (reference value: 4.1%); type: functional; method in brief: as §4
HT-29 [21] = assay: Induction of apoptosis in human HT-29 cells assessed as increase in caspase 3/7 activation after 24 hrs by fluorescence spectrophotometry relative to control; type: functional; parameters: concentration or dose not given beside the values; method in brief: as §2
HT-29 [22] = assay: Induction of apoptosis in human HT-29 cells assessed as dead cells at 2.5 uM after 24 hrs by PE annexin V and 7-Aminoactinomycin D staining-based flow cytometry (reference value: 1.33%); type: functional; method in brief: as §3
Bos taurus = organism: Bos taurus; assay: Inhibition of bovine brain tubulin polymerization at 10 uM after 1 hrs by fluorescence assay
Method in brief: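 Compound at 10 µM final, DMSO as control. Fluorescence (ex 360, em 440 nm) read every 10 s for 1 h at 37°C, duplicate wells.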

Sequence of RAC-alpha serine/threonine-protein kinase (Homo sapiens) (P31749 whole entry): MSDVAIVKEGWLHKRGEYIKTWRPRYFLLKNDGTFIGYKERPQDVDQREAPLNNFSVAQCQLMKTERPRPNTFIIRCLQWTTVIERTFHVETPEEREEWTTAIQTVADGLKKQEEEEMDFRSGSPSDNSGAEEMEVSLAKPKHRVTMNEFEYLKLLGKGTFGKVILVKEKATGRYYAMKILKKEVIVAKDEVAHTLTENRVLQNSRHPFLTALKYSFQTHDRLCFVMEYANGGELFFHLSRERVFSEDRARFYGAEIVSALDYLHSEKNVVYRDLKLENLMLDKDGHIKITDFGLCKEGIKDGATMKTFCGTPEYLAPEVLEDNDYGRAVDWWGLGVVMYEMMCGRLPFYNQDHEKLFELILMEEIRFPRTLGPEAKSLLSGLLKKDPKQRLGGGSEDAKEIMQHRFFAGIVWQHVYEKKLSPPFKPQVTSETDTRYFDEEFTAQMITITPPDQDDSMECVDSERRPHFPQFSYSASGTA

SMILES: N#C[Se]Cc1ccc(CN2C(=O)C(=O)c3cc(Br)cc(Br)c32)cc1
- IC50 (HT-29 [1]): 2.59 µM
- IC50 (A549): 2.41 µM
- IC50 (UACC-903): 12.1 µM
- IC50 (MCF7): 1.45 µM

SMILES: O=C1C(=O)N(CCCCl)c2c(Br)cc(Br)cc21
- IC50 (HT-29 [1]): 2.57 µM
- IC50 (A549): 5.27 µM
- IC50 (UACC-903): 8.57 µM
- IC50 (MCF7): 21.5 µM

SMILES: O=C1C(=O)N(Cc2ccc(CN=C=S)cc2)c2c(Br)cc(Br)cc21
- Activity (HT-29 [2]): Dose-dependent effect
- IC50 (HT-29 [1]): 1.09 µM
- Activity (HT-29 [3]): 36.64%
- Activity (HT-29 [4]): 16.38%
- IC50 (A549): 3.82 µM
- Activity (HT-29 [5]): 2.93%
- IC50 (UACC-903): 3.11 µM
- viability at 2.5 µM (HT-29 [6]): 63.4%
- Activity (HT-29 [7]): 3.5%
- Activity (HT-29 [8]): 23.3%
- Activity (HT-29 [9]): Dose-dependent effect
- inhibition (HT-29 [10]): Active
- IC50 (MCF7): 12 µM
- inhibition [11]: inactive
- inhibition (HT-29 [12]): Active
- Activity (HT-29 [13]): 47.5%
- Activity (HT-29 [14]): 6.78%
- viability at 5 µM (HT-29 [15]): 38.8%
- Activity (HT-29 [16]): 10.8%
- Activity (HT-29 [17]): 61.23%
- Activity (HT-29 [18]): 4.29%
- viability at 1.25 µM (HT-29 [19]): 83.6%
- Activity (HT-29 [20]): 8.59%
- fold change (FC) (HT-29 [21]): 16
- Activity (HT-29 [22]): 6.56%
- inhibition (Bos taurus): 77%

SMILES: CC(=O)O[C@H]1C(=O)[C@@]2(C)[C@H]([C@H](OC(=O)c3ccccc3)[C@]3(O)C[C@H](OC(=O)[C@H](O)[C@@H](NC(=O)c4ccccc4)c4ccccc4)C(C)=C1C3(C)C)[C@]1(OC(C)=O)CO[C@@H]1C[C@@H]2O
- inhibition (Bos taurus): inactive

SMILES: N#CSCCCCN1C(=O)C(=O)c2cc(Br)cc(Br)c21
- IC50 (HT-29 [1]): 2.42 µM
- IC50 (A549): 5.53 µM
- IC50 (UACC-903): 2.06 µM
- IC50 (MCF7): 22.1 µM

SMILES: N#CSCCCN1C(=O)C(=O)c2cc(Br)cc(Br)c21
- IC50 (HT-29 [1]): 3.24 µM
- IC50 (A549): 3.53 µM
- IC50 (UACC-903): 2.89 µM
- IC50 (MCF7): 9.78 µM

SMILES: N#C[Se]CCCN1C(=O)C(=O)c2cc(Br)cc(Br)c21
- Activity (HT-29 [2]): Dose-dependent effect
- IC50 (HT-29 [1]): 3.18 µM
- Activity (HT-29 [3]): 10.44%
- Activity (HT-29 [4]): 7.92%
- IC50 (A549): 3.46 µM
- Activity (HT-29 [5]): 48.6%
- IC50 (UACC-903): 21.6 µM
- viability at 2.5 µM (HT-29 [6]): 89.6%
- Activity (HT-29 [7]): 1.94%
- Activity (HT-29 [8]): 6.27%
- Activity (HT-29 [9]): Dose-dependent effect
- IC50 (MCF7): 1.65 µM
- Activity (HT-29 [13]): 5.79%
- Activity (HT-29 [14]): 2.25%
- viability at 5 µM (HT-29 [15]): 43.8%
- Activity (HT-29 [16]): 1.89%
- Activity (HT-29 [17]): 56.28%
- Activity (HT-29 [18]): 1.53%
- viability at 1.25 µM (HT-29 [19]): 92.1%
- Activity (HT-29 [20]): 4.45%
- fold change (FC) (HT-29 [21]): 16
- Activity (HT-29 [22]): 1.92%
- inhibition (Bos taurus): 63%
